ChEMBL document CHEMBL3745705, “Discovery of Oral VEGFR-2 Inhibitors with Prolonged Ocular Retention That Are Efficacious in Models of Wet Age-Related Macular Degeneration” (J Med Chem, 2015)
≈ marks a conversion by molar mass, not a printed value.

What was measured:
Mus musculus [1] = species on record: Mus musculus; experiment: animal or person; conditions: C57BL/6, po, read-out: INH
Mus musculus [2] = experiment: Antiangiogenic activity in po dosed C57BL/6 mouse laser-induced choroidal neovascularization assessed as inhibition of neovascular lesion formation administered qd for 6 days measured on day 7 by microscopic analysis; format: functional; conditions: C57BL/6, po
Rattus norvegicus [3] = experiment: Antiangiogenic activity in po dosed Brown Norway rat laser-induced choroidal neovascularization model assessed as inhibition of neovascular lesion formation administered qd for 14 days by microscopic analysis; format: functional; conditions: 336 h
Procedure, shortened: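 Male Brown Norway rats, about 12 weeks old, dosed by oral gavage starting about 1 h before laser. Lesions were made under ketamine/xylazine i.p. (40–80 / 5–10 mg/kg) with 532 nm laser pulses (30 ms, 190 mW, 200 µm spot), about 4 lesions per eye and 10 rats per group. Vessels were labelled with i.v. 2,000 kD FITC dextran, eyes fixed in 4% paraformaldehyde, and CNV area measured blinded.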

Plasma [4] = experiment: Dose normalized AUC (0 to 24 hrs) in Brown Norway rat plasma at 6 mg/kg, po; format: ADME, organism-based; conditions: in vivo
[5] = Dose normalized AUC (0 to 24 hrs) in Brown Norway rat retina at 6 mg/kg, po; format: ADME, organism-based; conditions: in vivo
[6] = Dose normalized AUC (0 to 24 hrs) in Brown Norway rat posteior eye cup at 6 mg/kg, po; format: ADME, organism-based; conditions: in vivo
Plasma [7] = experiment: Dose normalized Cmax in Brown Norway rat plasma at 6 mg/kg, po; format: ADME, organism-based; conditions: in vivo
[8] = Dose normalized Cmax in Brown Norway rat retina at 6 mg/kg, po; format: ADME, organism-based; conditions: in vivo
[9] = Dose normalized Cmax in Brown Norway rat posteior eye cup at 6 mg/kg, po; format: ADME, organism-based; conditions: in vivo
Plasma [10] = experiment: Dose normalized plasma concentration in Brown Norway rat plasma at 6 mg/kg, po measured at 24 hrs by LC-MS/MS analysis; format: ADME, organism-based; conditions: in vivo
[11] = Dose normalized drug uptake in Brown Norway rat retina at 6 mg/kg, po by LC-MS/MS analysis; format: ADME, organism-based; conditions: in vivo
Rattus norvegicus [12] = experiment: AUC (0 to 8 hrs) in Brown Norway rat at 3 mg/kg, po by LC-MS/MS analysis; format: ADME, organism-based; parameters: dose 3 mg/kg, time < 8 hr, route oral; conditions: in vivo
[13] = Volume of distribution at steady state in Brown Norway rat at 3 mg/kg, po or 1 mg/kg, iv by LC-MS/MS analysis; format: ADME, organism-based; conditions: in vivo, read-out: Vdss
[14] = Half life in Brown Norway rat at 3 mg/kg, po or 1 mg/kg, iv by LC-MS/MS analysis; format: ADME, organism-based; conditions: in vivo
[15] = Cmax in Brown Norway rat at 3 mg/kg, po or 1 mg/kg, iv by LC-MS/MS analysis; format: ADME, organism-based; conditions: in vivo
Rattus norvegicus [16] = experiment: Oral bioavailability in Brown Norway rat at 3 mg/kg by LC-MS/MS analysis; format: ADME, organism-based; conditions: in vivo
[17] = Dose normalized drug uptake in Brown Norway rat posteior eye cup at 6 mg/kg, po; format: ADME, organism-based; conditions: in vivo
[18] = biological target: Mast/stem cell growth factor receptor Kit (Homo sapiens, UniProt P10721); experiment: Inhibition of c-Kit (unknown origin)
Procedure, shortened: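 Selectivity measured in a 62-kinase panel, with results reported as IC50 (µM).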

Mus musculus [19] = experiment: Antiangiogenic activity in mouse model of laser-induced choroidal neovascularization assessed as inhibition of neovascular lesion formation at 100 mg/kg, po bid for 7 days; format: functional; conditions: 168 h
[20] = Plasma concentration in mouse model of laser-induced choroidal neovascularization at 100 mg/kg, po bid for 7 days measured 16 hrs post last dose; format: ADME, organism-based
[21] = Aqueous solubility of the compound at pH 6.8; conditions: aqueous medium
[22] = biological target: Voltage-gated inwardly rectifying potassium channel KCNH2 (Homo sapiens, UniProt Q12809); experiment: Inhibition of human ERG channel by automated Q-patch assay
Rattus norvegicus [23] = experiment: AUC (0 to 8 hrs) in Brown Norway rat at 10 mg/kg, po by LC-MS/MS analysis; format: ADME, organism-based; parameters: dose 10 mg/kg, time < 8 hr, route oral; conditions: in vivo
[24] = Volume of distribution at steady state in Brown Norway rat at 10 mg/kg, po or 1 mg/kg, iv by LC-MS/MS analysis; format: ADME, organism-based; conditions: in vivo, read-out: Vdss
Procedure, shortened: (§1)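 Brown Norway rats dosed i.v. at 1 mg/kg (n = 2; NMP/PG/cremophorEL/PBS or NMP/PEG 300/WFI vehicle) or p.o. at 3 or 10 mg/kg (n = 3; 0.5% MC/0.1% tween 80, WFI). Clearance, Vdss, t1/2, Cmax, AUC 0-8h and oral bioavailability calculated from plasma levels.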

[25] = Half life in Brown Norway rat at 10 mg/kg, po or 1 mg/kg, iv by LC-MS/MS analysis; format: ADME, organism-based; conditions: in vivo
Procedure, shortened: as §1

[26] = Cmax in Brown Norway rat at 10 mg/kg, po or 1 mg/kg, iv by LC-MS/MS analysis; format: ADME, organism-based; conditions: in vivo
Procedure, shortened: as §1

Rattus norvegicus [27] = experiment: Oral bioavailability in Brown Norway rat at 10 mg/kg by LC-MS/MS analysis; format: ADME, organism-based; conditions: in vivo
Procedure, shortened: as §1

Sequence of Voltage-gated inwardly rectifying potassium channel KCNH2 (Q12809 whole entry): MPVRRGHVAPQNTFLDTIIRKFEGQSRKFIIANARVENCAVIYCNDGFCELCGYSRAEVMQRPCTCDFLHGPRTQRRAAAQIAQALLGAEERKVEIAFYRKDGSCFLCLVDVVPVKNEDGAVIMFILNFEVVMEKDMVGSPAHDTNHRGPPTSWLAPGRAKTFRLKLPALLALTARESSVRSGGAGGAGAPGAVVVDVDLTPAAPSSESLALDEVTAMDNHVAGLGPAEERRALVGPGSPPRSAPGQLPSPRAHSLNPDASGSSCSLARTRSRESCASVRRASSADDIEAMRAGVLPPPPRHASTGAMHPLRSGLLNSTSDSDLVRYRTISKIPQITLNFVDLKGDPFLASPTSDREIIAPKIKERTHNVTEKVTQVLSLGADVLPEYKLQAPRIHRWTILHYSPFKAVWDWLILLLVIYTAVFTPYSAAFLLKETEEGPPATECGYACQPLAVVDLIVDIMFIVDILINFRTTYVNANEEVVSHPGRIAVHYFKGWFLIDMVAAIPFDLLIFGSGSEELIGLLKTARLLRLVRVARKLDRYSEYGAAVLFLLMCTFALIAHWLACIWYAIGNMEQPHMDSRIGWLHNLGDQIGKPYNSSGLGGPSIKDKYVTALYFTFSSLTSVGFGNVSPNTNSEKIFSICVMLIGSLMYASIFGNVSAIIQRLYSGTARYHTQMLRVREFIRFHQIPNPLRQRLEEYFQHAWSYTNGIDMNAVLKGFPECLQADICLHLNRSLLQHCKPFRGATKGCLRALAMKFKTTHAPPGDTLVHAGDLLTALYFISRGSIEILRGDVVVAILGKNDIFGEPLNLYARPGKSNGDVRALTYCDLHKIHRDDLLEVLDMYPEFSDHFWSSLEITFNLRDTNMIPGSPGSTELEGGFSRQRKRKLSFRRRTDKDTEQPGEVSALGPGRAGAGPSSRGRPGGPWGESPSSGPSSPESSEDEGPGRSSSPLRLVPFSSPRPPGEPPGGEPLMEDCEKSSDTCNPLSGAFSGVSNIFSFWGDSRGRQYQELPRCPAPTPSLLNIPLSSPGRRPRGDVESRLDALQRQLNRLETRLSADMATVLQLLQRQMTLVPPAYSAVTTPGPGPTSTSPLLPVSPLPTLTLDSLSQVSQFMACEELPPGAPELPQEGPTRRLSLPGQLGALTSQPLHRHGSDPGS
Sequence of Mast/stem cell growth factor receptor Kit (P10721 whole entry): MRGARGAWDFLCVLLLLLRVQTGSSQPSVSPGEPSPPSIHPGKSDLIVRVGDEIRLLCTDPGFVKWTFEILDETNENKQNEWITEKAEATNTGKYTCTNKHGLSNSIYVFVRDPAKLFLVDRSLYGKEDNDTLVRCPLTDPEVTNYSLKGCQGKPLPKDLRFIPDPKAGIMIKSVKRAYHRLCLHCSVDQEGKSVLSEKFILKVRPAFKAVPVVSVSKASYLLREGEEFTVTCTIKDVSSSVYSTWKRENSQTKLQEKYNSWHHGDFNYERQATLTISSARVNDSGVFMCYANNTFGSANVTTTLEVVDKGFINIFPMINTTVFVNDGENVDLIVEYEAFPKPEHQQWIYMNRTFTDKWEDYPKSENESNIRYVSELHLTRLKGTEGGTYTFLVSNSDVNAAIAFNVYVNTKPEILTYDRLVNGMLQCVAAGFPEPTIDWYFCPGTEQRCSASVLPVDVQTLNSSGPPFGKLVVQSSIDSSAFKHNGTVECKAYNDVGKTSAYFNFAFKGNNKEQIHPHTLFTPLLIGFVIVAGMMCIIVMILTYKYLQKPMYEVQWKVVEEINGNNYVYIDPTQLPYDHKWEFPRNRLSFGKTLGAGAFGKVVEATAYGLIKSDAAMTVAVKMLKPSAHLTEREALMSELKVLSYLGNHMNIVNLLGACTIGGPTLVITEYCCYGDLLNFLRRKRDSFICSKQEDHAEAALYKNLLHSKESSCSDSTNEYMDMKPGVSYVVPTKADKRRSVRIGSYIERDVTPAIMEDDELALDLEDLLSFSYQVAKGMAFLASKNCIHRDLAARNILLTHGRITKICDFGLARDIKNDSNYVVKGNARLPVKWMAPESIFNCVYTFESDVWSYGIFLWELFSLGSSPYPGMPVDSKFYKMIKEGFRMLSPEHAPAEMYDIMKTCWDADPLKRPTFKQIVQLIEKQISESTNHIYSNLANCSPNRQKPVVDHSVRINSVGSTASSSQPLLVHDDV

C[C@@H]1Cc2c(ncnc2Oc2ccc3c(ccn3C(=O)Nc3cc(C4(C)CC4)[nH]n3)c2)CN1
inhibition in vivo at 10 mg/kg (Mus musculus [1]): 48%

C[C@H]1Cc2c(ncnc2Oc2ccc3c(ccn3C(=O)Nc3cc(C4(C)CC4)n[nH]3)c2)CN1
ED50 (Mus musculus [2]): 3.4 mg/kg | ED90 (Mus musculus [2]): 19.6 mg/kg | ED50 (Rattus norvegicus [3]): 2.9 mg/kg | ED90 (Rattus norvegicus [3]): 14.6 mg/kg | AUC/dose (Plasma [4]): 598 nM·h/mg/kg | AUC/dose [5]: 3215 nM·h/mg/kg | AUC/dose [6]: 22266 nM·h/mg/kg | Cmax/dose (Plasma [7]): 68 nM/mg/kg | Cmax/dose [8]: 170 nM/mg/kg | Cmax/dose [9]: 1067 nM/mg/kg | Cp/dose (Plasma [10]): 1.6 nM/mg/kg | Druguptake/dose [11]: 122 nM/mg/kg | AUC (Rattus norvegicus [12]): 2490 nM·h | Vd [13]: 5.6 L/kg | half-life [14]: 2.3 h | Cmax [15]: 0.514 µM | F (Rattus norvegicus [16]): 81% | Druguptake/dose [17]: 1067 nM/mg/kg | IC50 [18]: 0.6 µM | inhibition in vivo at 10 mg/kg (Mus musculus [1]): 67%

O=C(Nc1cccc(C(F)(F)F)c1)n1ccc2cc(Oc3ncnc4c3CNCC4)ccc21
inhibition in vivo at 10 mg/kg (Mus musculus [1]): 0%

C[C@@H]1NCc2ncnc(Oc3ccc4c(ccn4C(=O)Nc4cc(C(C)(C)C)on4)c3)c21
inhibition in vivo at 10 mg/kg (Mus musculus [1]): 33%

Cc1ccc(Nc2nccc(N(C)c3ccc4c(C)n(C)nc4c3)n2)cc1S(N)(=O)=O [PAZOPANIB]
inhibition in vivo at 100 mg/kg (Mus musculus [19]): 93% | concentration at 16 h [20]: 13 µM

CC(C)c1cc(NC(=O)n2ccc3cc(Oc4ncnc5c4CNC5)ccc32)no1
solubility [21]: 37 µM (≈ 15 µg/mL) | inhibition in vivo at 10 mg/kg (Mus musculus [1]): 96%

CC(C)(C)c1cc(NC(=O)n2ccc3cc(Oc4ncnc5c4CNC5)ccc32)on1
solubility [21]: 232 µM (≈ 97.1 µg/mL) | inhibition in vivo at 10 mg/kg (Mus musculus [1]): 58%

CC(C)(C)c1cc(NC(=O)n2ccc3cc(Oc4ncnc5c4CCNC5)ccc32)no1
solubility [21]: 167 µM (≈ 72.2 µg/mL) | IC50 [22]: 7 µM | inhibition in vivo at 10 mg/kg (Mus musculus [1]): 83%

C[C@@H]1NCc2ncnc(Oc3ccc4c(ccn4C(=O)Nc4cccc(C(F)(F)F)c4)c3)c21
inhibition in vivo at 10 mg/kg (Mus musculus [1]): 41%

CC1(c2cc(NC(=O)n3ccc4cc(Oc5ncnc6c5CCNC6)ccc43)n[nH]2)CC1
solubility [21]: 252 µM (≈ 108 µg/mL) | ED50 (Mus musculus [2]): 7.8 mg/kg | ED90 (Mus musculus [2]): 25.3 mg/kg | ED50 (Rattus norvegicus [3]): 2.7 mg/kg | ED90 (Rattus norvegicus [3]): 13.6 mg/kg | AUC/dose (Plasma [4]): 166 nM·h/mg/kg | AUC/dose [5]: 310 nM·h/mg/kg | AUC/dose [6]: 2386 nM·h/mg/kg | Cmax/dose (Plasma [7]): 33 nM/mg/kg | Cmax/dose [8]: 15 nM/mg/kg | Cmax/dose [9]: 110 nM/mg/kg | Cp/dose (Plasma [10]): 0.7 nM/mg/kg | Druguptake/dose [11]: 13 nM/mg/kg | AUC (Rattus norvegicus [23]): 1120 nM·h | Vd [24]: 22 L/kg | half-life [25]: 2.7 h | Cmax [26]: 0.505 µM | F (Rattus norvegicus [27]): 51% | Druguptake/dose [17]: 102 nM/mg/kg | inhibition in vivo at 10 mg/kg (Mus musculus [1]): 64%

CC(C)(C)c1cc(NC(=O)n2ccc3cc(Oc4ncnc5c4CCNC5)ccc32)n[nH]1
solubility [21]: 682 µM (≈ 294 µg/mL) | inhibition in vivo at 10 mg/kg (Mus musculus [1]): 0%

C[C@H]1Cc2c(ncnc2Oc2ccc3c(ccn3C(=O)Nc3cc(C(C)(C)C)on3)c2)CN1
inhibition in vivo at 10 mg/kg (Mus musculus [1]): 96%

CC1(c2cc(NC(=O)n3ccc4cc(Oc5ncnc6c5CNC6)ccc43)no2)CC1
inhibition in vivo at 10 mg/kg (Mus musculus [1]): 90%

O=C(Nc1cccc(C(F)(F)F)c1)n1ccc2cc(Oc3cc(CO)ncn3)ccc21
inhibition in vivo at 10 mg/kg (Mus musculus [1]): 45%
